# Experimental data from different studies.
# Target: Serine/threonine-protein kinase DCLK1 (DCLK1, Homo sapiens, UniProt O15075)
# Method: competition with immobilised ligand
# One construct used (O15075 1-740): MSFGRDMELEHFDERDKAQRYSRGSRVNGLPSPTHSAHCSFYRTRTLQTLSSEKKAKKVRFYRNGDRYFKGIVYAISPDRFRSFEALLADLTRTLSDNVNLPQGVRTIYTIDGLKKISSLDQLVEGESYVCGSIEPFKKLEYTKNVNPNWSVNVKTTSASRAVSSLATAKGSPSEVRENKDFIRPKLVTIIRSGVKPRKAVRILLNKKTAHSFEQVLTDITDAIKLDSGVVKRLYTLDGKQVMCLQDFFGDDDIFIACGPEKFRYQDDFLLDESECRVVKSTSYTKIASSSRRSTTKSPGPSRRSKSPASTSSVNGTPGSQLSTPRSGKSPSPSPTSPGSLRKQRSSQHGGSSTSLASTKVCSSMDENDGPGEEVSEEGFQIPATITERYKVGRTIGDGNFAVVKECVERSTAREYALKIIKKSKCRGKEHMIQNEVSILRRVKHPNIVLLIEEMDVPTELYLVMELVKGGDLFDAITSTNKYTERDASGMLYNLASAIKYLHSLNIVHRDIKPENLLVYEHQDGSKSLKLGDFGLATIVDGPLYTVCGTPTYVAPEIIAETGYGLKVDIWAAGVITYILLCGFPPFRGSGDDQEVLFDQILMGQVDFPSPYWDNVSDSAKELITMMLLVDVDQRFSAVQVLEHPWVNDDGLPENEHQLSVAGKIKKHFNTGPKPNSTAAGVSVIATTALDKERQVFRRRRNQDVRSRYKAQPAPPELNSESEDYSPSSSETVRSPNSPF
SMILES,effect on,concentration,remaining binding
C[C@@H]1CN(c2ccc3ncc(-c4ccc5[nH]nc(C6CC6)c5c4)n3n2)C[C@H](C)O1,binding,0.5 µM,100%
N[C@H]1CCN(c2nccc(-c3cnn4ncccc34)n2)C1,binding,1 µM,83%
Cc1noc([C@H]2C[C@@H](c3ccc(C(F)(F)F)cc3)CN(C(=O)N3CCS(=O)(=O)C3)C2)n1,cell-free assay,1 µM,75%
FC(F)(F)Oc1cccc(-c2cnc3ccc(-c4ccncc4)nn23)c1,cell-free assay,5 µM,69%
c1cnn2ncc(-c3ccnc(N4CCC45COC5)n3)c2c1,binding,1 µM,82%
COc1cc(C(=O)N2CCC(N3CCN(C)CC3)CC2)ccc1Nc1ncc2c(n1)N(C)c1ccccc1C(=O)N2C,binding,10 µM,4.2%
Cc1cnc(Nc2ccc(C(=O)N3CCC(N4CCCC4)CC3)cc2)nc1-c1cc2ccccc2s1,binding,1 µM,68%
CC1=C(C#N)C(c2ccc3c(c2)c(NC(=O)c2ccccc2C)nn3C)C(C#N)=C(C)N1,cell-free assay,1 µM,79%
CNC(=O)[C@@H]1CC[C@@H](n2c(-c3ccc4cnccc4c3)nc3ccc(C(=O)NCc4cccc(C(N)=O)c4)cc32)C1,binding,1 µM,85%
c1cncc(-c2cccc(Nc3nccc(NC4CCCCC4)n3)c2)c1,binding,10 µM,92%
C[C@@H]1CCN(c2nccc(-c3cnn4ncccc34)n2)C1,binding,1 µM,84%
COc1ncc2cc3ccccc3nc2c1C#N,cell-free assay,5 µM,98%
O=C(c1ccc(Nc2nccc(-c3cc4ccccc4s3)n2)cc1)N1CCC(N2CCCC2)CC1,binding,1 µM,86%
COc1ccnn2ncc(-c3ccnc(N(C)C)n3)c12,binding,1 µM,80%
COCCOc1nc(-c2ccc(Cl)nc2)nc2c1CN(C(=O)c1ncn3ccccc13)CC2,cell-free assay,0.1 µM,100%
CC1CCCN1c1nccc(-c2cnn3ncccc23)n1 (centres unmarked),binding,1 µM,87%
CNCc1ccccc1-c1csc([C@H](C)Nc2nc(C)nc3cc(OC)c(OC)cc23)c1,cell-free assay,1 µM,87%
COc1cnc(Nc2cccc(S(N)(=O)=O)c2)nc1N1CCN(c2ccccc2)C(=O)C1,binding,1 µM,83%
Cn1nc(C(=O)NCc2ccc(C(=O)O)cc2)cc1-c1ccc2[nH]ccc2c1,cell-free assay,0.1 µM,88%
O=C(NCC1CCOCC1)c1n[nH]cc1NC(=O)c1c(F)cccc1F,binding,1 µM,75%
CC(C)CC(=O)N1CCc2nc(-c3ccc(Br)cc3)nc(N(C)Cc3ccccc3)c2C1,cell-free assay,0.1 µM,100%
Cc1cnn2ncc(-c3ccnc(N(C)C)n3)c2c1,binding,1 µM,91%
COc1ccc2cc(OCC3(C(=O)O)CN(C(=O)c4ccc(F)cc4)C3)ccc2c1,cell-free assay,1 µM,100%
O=C(c1ccc(Nc2ncc(Cl)c(-c3ccc(Cl)s3)n2)cc1)N1CCC(N2CCCC2)CC1,binding,1 µM,69%
CN(C)c1ncc(F)c(-c2cnn3ncccc23)n1,binding,1 µM,61%
CCC(=N\O)/C(C)=C/c1ccc(F)cc1,cell-free assay,1 µM,93%
